Data from ChEMBL document CHEMBL4825737, “Design, synthesis, and biological evaluation of novel 6-(pyridin-3-yl) quinazolin-4(3H)-one derivatives as potential anticancer agents via PI3K inhibition” (Bioorg Med Chem, 2021).
pIC50: −log10 of the molar value. The source made the active and inactive calls. The rule behind the calls is not given here.

Columns and labels:
[1] = system: HCC827; experiment: Induction of apoptosis in human HCC827 cells assessed as late apoptotic cells at 4 uM incubated for 48 hrs by annexin V-FITC and propidium iodide staining based flow cytometry analysis (reference value: 0.56%); format: functional
[2] = system: HCC827; experiment: Induction of apoptosis in human HCC827 cells assessed as reduction in Cyclin-B1 expression at 1 to 4 uM incubated for 24 hrs by Western blot analysis; format: functional, cell-based; settings: dose 1-4 µM
Procedure, shortened: (§1)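 HCC827 cells treated with a range of compound concentrations for 24 h. Western blot for G2/M-associated proteins with GAPDH as loading control. Bands quantified by densitometry; mean ± SD, n = 3, compared with control.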

[3] = system: HCC827; experiment: Induction of apoptosis in human HCC827 cells assessed as reduction in p-CHK1 expression at 1 to 4 uM incubated for 24 hrs by Western blot analysis; format: functional, cell-based; settings: dose 1-4 µM; procedure, shortened: as §1
[4] = system: HCC827; experiment: Induction of apoptosis in human HCC827 cells assessed as necrotic cells at 1 uM incubated for 48 hrs by annexin V-FITC and propidium iodide staining based flow cytometry analysis (reference value: 2.57%); format: functional
[5] = system: HCC827; experiment: Induction of apoptosis in human HCC827 cells assessed as early apoptotic cells at 4 uM incubated for 48 hrs by annexin V-FITC and propidium iodide staining based flow cytometry analysis (reference value: 2.69%); format: functional
[6] = system: HCC827; experiment: Inhibition of PI3K signalling in human HCC827 cells assessed as decrease in phosphorylation of GSKbeta at Ser9 at 1 to 4 uM incubated for 24 hrs by Western blot analysis; format: cell-based; settings: dose 1-4 µM
Procedure, shortened: (§2)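 HCC827 cells treated with different compound concentrations for 24 h. Phospho-protein levels measured by Western blot. Mean ± SD from three parallel experiments, compared with DMSO control.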

[7] = system: HCC827; experiment: Induction of apoptosis in human HCC827 cells assessed as necrotic cells at 4 uM incubated for 48 hrs by annexin V-FITC and propidium iodide staining based flow cytometry analysis (reference value: 2.57%); format: functional
[8] = system: HCC827; experiment: Induction of apoptosis in human HCC827 cells assessed as early apoptotic cells at 2 uM incubated for 48 hrs by annexin V-FITC and propidium iodide staining based flow cytometry analysis (reference value: 2.69%); format: functional
[9] = system: HCC827; experiment: Induction of apoptosis in human HCC827 cells assessed as early apoptotic cells at 1 uM incubated for 48 hrs by annexin V-FITC and propidium iodide staining based flow cytometry analysis (reference value: 2.69%); format: functional
[10] = system: HCC827; experiment: Induction of apoptosis in human HCC827 cells assessed as viable cells at 2 uM incubated for 48 hrs by annexin V-FITC and propidium iodide staining based flow cytometry analysis (reference value: 94.16%); format: functional; settings: read-out: Activity
[11] = system: HCC827; experiment: Induction of apoptosis in human HCC827 cells assessed as late apoptotic cells at 1 uM incubated for 48 hrs by annexin V-FITC and propidium iodide staining based flow cytometry analysis (reference value: 0.56%); format: functional
[12] = system: HCC827; experiment: Induction of apoptosis in human HCC827 cells assessed as upregulation of Bax by Western blot analysis; format: functional, cell-based
Procedure, shortened: (§3)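 HCC827 cells treated with a range of compound concentrations. Western blot for mitochondrial apoptosis proteins with GAPDH as loading control. Bands quantified by densitometry; mean ± SD, n = 3, compared with vehicle control.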

[13] = system: HCC827; experiment: Induction of apoptosis in human HCC827 cells assessed as reduction in c-Myc expression at 1 to 4 uM incubated for 24 hrs by Western blot analysis; format: functional, cell-based; settings: dose 1-4 µM; procedure, shortened: as §1
[14] = system: HCC827; experiment: Induction of cell cycle arrest in human HCC827 cells assessed as accumulation at G2 phase incubated for 24 hrs by […]PI assay; format: functional, cell-based; settings: dose 1-4 µM
Procedure, shortened: (§4)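 HCC827 cells held 12 h in medium without FBS, then treated for 24 h. Fixed overnight in 70% ethanol and stained with propidium iodide plus RNase for 30 min in the dark at room temperature. Cell cycle distribution read by flow cytometry.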

[15] = system: HCC827; experiment: Inhibition of PI3K signalling in human HCC827 cells assessed as decrease in phosphorylation of mTOR at Ser2448 at 1 to 4 uM incubated for 24 hrs by Western blot analysis; format: cell-based; settings: dose 1-4 µM; procedure, shortened: as §2
[16] = system: L02; experiment: Antiproliferative activity against human HL7702 cells assessed as reduction in cell viability measured after 72 hrs by flow cytometry analysis; format: functional, cell-based; settings: L02, 72 h
Procedure, shortened: (§5)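 Cells in RPMI 1640 with 10% FBS and penicillin/streptomycin/amphotericin B, seeded at 2.5–3 × 10⁴ per well. Grown adherent in fresh medium for 24 h, then exposed to a range of compound concentrations for 72 h. Living cell numbers counted by flow cytometry; IC50 calculated. Mean ± SD from three experiments.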

[17] = system: HCC827; experiment: Induction of apoptosis in human HCC827 cells assessed as viable cells at 4 uM incubated for 48 hrs by annexin V-FITC and propidium iodide staining based flow cytometry analysis (reference value: 94.16%); format: functional; settings: read-out: Activity
[18] = system: HCC827; experiment: Induction of apoptosis in human HCC827 cells assessed as viable cells at 1 uM incubated for 48 hrs by annexin V-FITC and propidium iodide staining based flow cytometry analysis (reference value: 94.16%); format: functional; settings: read-out: Activity
[19] = system: HCC827; experiment: Antiproliferative activity against human HCC827 cells assessed as reduction in cell viability measured after 72 hrs by flow cytometry analysis; format: functional, cell-based; settings: HCC827, 72 h; procedure, shortened: as §5
[20] = system: HCC827; experiment: Induction of apoptosis in human HCC827 cells assessed as downregulation of Bcl-2 by Western blot analysis; format: functional, cell-based; procedure, shortened: as §3
[21] = system: HCC827; experiment: Induction of apoptosis in human HCC827 cells assessed as necrotic cells at 2 uM incubated for 48 hrs by annexin V-FITC and propidium iodide staining based flow cytometry analysis (reference value: 2.57%); format: functional
[22] = system: HCC827; experiment: Induction of apoptosis in human HCC827 cells assessed as upregulation of cleaved-caspase 9 by Western blot analysis; format: functional, cell-based; procedure, shortened: as §3
[23] = system: HEL; experiment: Antiproliferative activity against human HEL cells assessed as reduction in cell viability measured after 72 hrs by flow cytometry analysis; format: functional, cell-based; procedure, shortened: as §5
[24] = system: HCC827; experiment: Induction of cell cycle arrest in human HCC827 cells assessed as decrease in G1 phase incubated for 24 hrs by […]PI assay; format: functional, cell-based; settings: dose 1-4 µM; procedure, shortened: as §4
[25] = system: SH-SY5Y; experiment: Antiproliferative activity against human SH-SY5Y assessed as reduction in cell viability measured after 72 hrs by flow cytometry analysis; format: functional, cell-based; procedure, shortened: as §5
[26] = system: HCC827; experiment: Induction of apoptosis in human HCC827 cells assessed as reduction in CHK1 expression at 1 to 4 uM incubated for 24 hrs by Western blot analysis; format: functional, cell-based; settings: dose 1-4 µM; procedure, shortened: as §1
[27] = system: HCC827; experiment: Induction of apoptosis in human HCC827 cells assessed as late apoptotic cells at 2 uM incubated for 48 hrs by annexin V-FITC and propidium iodide staining based flow cytometry analysis (reference value: 0.56%); format: functional
[28] = Antiproliferative activity against human LM3 cells assessed as reduction in cell viability measured after 72 hrs by flow cytometry analysis; format: functional, cell-based; settings: GILM3, 72 h; procedure, shortened: as §5
[29] = system: HCC827; experiment: Induction of apoptosis in human HCC827 cells assessed as upregulation of cleaved-PRAP by Western blot analysis; format: functional, cell-based; procedure, shortened: as §3
[30] = system: HCC827; experiment: Inhibition of PI3K signalling in human HCC827 cells assessed as decrease in phosphorylation of Akt at Ser473 at 1 to 4 uM incubated for 24 hrs by Western blot analysis; format: cell-based; settings: dose 1-4 µM; procedure, shortened: as §2
[31] = Inhibition of PI3K in human HCC827 cells assessed as decrease in phosphorylation incubated for 24 hrs by cell PI3 kinase activity photometric assay; format: cell-based; settings: HCC827, 24 h
Procedure, shortened: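 Human NSCLC HCC827 cells grown in RPMI 1640 with 10% FBS and antibiotics-antimycotics, exposed to a range of concentrations for 24 h. Cells washed with Reagent A, lysed with Reagent B, protein measured by Bradford, then 100 μg lysate protein per group used in a cell PI3K assay kit for kinase activity. IC50 given as mean ± SD of three separate experiments.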

Q: Which Activity [1] does the source give for `O=C(c1ccccc1)N(C(=O)c1ccccc1)c1ccc(-c2ccc3ncn(Cc4ccccc4)c(=O)c3c2)cn1` here?
A: 11.28%

Q: And the Activity [2]?
A: Active

Q: What about the Activity [3] of the same compound?
A: Active

Q: What about the Activity [4] of the same compound?
A: 6.47%

Q: What about the Activity [5] of the same compound?
A: 27.87%

Q: What about the inhibition [6] of the same compound?
A: Active

Q: What about the Activity [7] of the same compound?
A: 6.05%

Q: And the Activity [8]?
A: 19.16%

Q: And the Activity [9]?
A: 11.77%

Q: What about the viability at 2 µM [10] of the same compound?
A: 58.5%

Q: And the Activity [11]?
A: 13.57%

Q: What about the Activity [12] of the same compound?
A: Dose-Dependent Effect

Q: What about the Activity [13] of the same compound?
A: Active

Q: And the Activity [14]?
A: Dose-Dependent Effect

Q: And the inhibition [15]?
A: Active

Q: And the pIC50 [16]?
A: 5.06

Q: And the viability at 4 µM [17]?
A: 54.8%

Q: What about the viability at 1 µM [18] of the same compound?
A: 68.2%

Q: What about the pIC50 [19] of the same compound?
A: 5.95

Q: What about the Activity [20] of the same compound?
A: Active

Q: And the Activity [21]?
A: 6.66%

Q: What about the Activity [22] of the same compound?
A: Dose-Dependent Effect

Q: What about the pIC50 [23] of the same compound?
A: 5.70

Q: What about the Activity [24] of the same compound?
A: Dose-Dependent Effect

Q: What about the pIC50 [25] of the same compound?
A: 5.67

Q: What about the Activity [26] of the same compound?
A: Active

Q: And the Activity [27]?
A: 15.63%

Q: And the pIC50 [28]?
A: 5.58

Q: And the Activity [29]?
A: Dose-Dependent Effect

Q: What about the inhibition [30] of the same compound?
A: Active

Q: And the pIC50 [31]?
A: 7.14

Q: Which results are given for `CCC(=O)Nc1ccc(-c2ccc3ncn(Cc4ccccc4)c(=O)c3c2)cn1`?
A: pIC50 [19]: < 4.40; pIC50 [23]: < 4.40; pIC50 [25]: < 4.40; pIC50 [28]: < 4.40

Q: Which results are given for `CCCCC(=O)Nc1ccc(-c2ccc3ncn(Cc4ccccc4)c(=O)c3c2)cn1`?
A: pIC50 [19]: < 4.40; pIC50 [23]: < 4.40; pIC50 [25]: < 4.40; pIC50 [28]: < 4.40

Q: With `COCC(=O)Nc1ccc(-c2ccc3ncn(Cc4ccccc4)c(=O)c3c2)cn1` as the compound, how does the pIC50 [19] read?
A: < 4.40

Q: And the pIC50 [23]?
A: < 4.40

Q: What about the pIC50 [25] of the same compound?
A: < 4.40

Q: What about the pIC50 [28] of the same compound?
A: < 4.40

Q: With `CCCCC(=O)Nc1ccc(-c2ccc3ncn(CCN4CCOCC4)c(=O)c3c2)cn1` as the compound, how does the pIC50 [19] read?
A: 4.54

Q: And the pIC50 [23]?
A: < 4.40

Q: And the pIC50 [25]?
A: < 4.40

Q: What about the pIC50 [28] of the same compound?
A: < 4.40

Q: With `CCCCC(=O)Nc1ccc(-c2ccc3ncn(Cc4ccc(C)cc4)c(=O)c3c2)cn1` as the compound, how does the pIC50 [19] read?
A: 4.49

Q: And the pIC50 [23]?
A: 4.72

Q: What about the pIC50 [25] of the same compound?
A: 4.45

Q: And the pIC50 [28]?
A: < 4.40

Q: Which results are given for `CCC(=O)Nc1ccc(-c2ccc3ncn(Cc4ccc5c(c4)OCO5)c(=O)c3c2)cn1`?
A: pIC50 [19]: < 4.40; pIC50 [23]: < 4.40; pIC50 [25]: < 4.40; pIC50 [28]: < 4.40

Q: Which results are given for `Cc1ccc(Cn2cnc3ccc(-c4ccc(N(C(=O)c5ccccc5)C(=O)c5ccccc5)nc4)cc3c2=O)cc1`?
A: pIC50 [19]: 4.53; pIC50 [23]: < 4.40; pIC50 [25]: < 4.40; pIC50 [28]: < 4.40
